Assay results as given in ChEMBL document CHEMBL1629431, “Synthesis and antitumor activity of some 2, 3-disubstituted quinazolin-4(3H)-ones and 4, 6- disubstituted- 1, 2, 3, 4-tetrahydroquinazolin-2H-ones” (2010).

Key:
Type in all cases: functional
[1] = system: SF-539; assay: Growth inhibition of human SF539 cells at 10 uM after 48 hrs by coulter counter method; conditions: SF-539, 48 h, read-out: GI
Method in brief: (§1)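 Single high-dose NCI 60-cell-line panel screen across nine tumor subpanels. Test solutions (0.2 mL) were added in duplicate to wells holding 1.8 mL of culture at 6 × 10⁴ cells/mL. Controls got PBS and DMSO at identical dilutions. Incubation was 48 h at 37 °C in humidified 5% CO₂. Cells were diluted 10-fold in saline, Coulter-counted and dilution-corrected. Results were expressed as percent growth inhibition versus control.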

[2] = system: HCT-116; assay: Growth inhibition of human HCT116 cells at 10 uM after 48 hrs by coulter counter method; conditions: HCT-116, 48 h, read-out: GI; method in brief: as §1
[3] = system: MDA-MB-468; assay: Growth inhibition of human MDA-MB-468 cells at 10 uM after 48 hrs by coulter counter method; conditions: MDA-MB-468, 48 h, read-out: GI; method in brief: as §1
[4] = system: MCF7; assay: Growth inhibition of human MCF7 cells at 10 uM after 48 hrs by coulter counter method; conditions: MCF7, 48 h, read-out: GI; method in brief: as §1
[5] = system: MDA-MB-231; assay: Growth inhibition of human MDA-MB-231 cells at 10 uM after 48 hrs by coulter counter method; conditions: MDA-MB-231, 48 h, read-out: GI; method in brief: as §1
[6] = system: SN12C; assay: Growth inhibition of human SN12C cells at 10 uM after 48 hrs by coulter counter method; conditions: read-out: GI; method in brief: as §1
[7] = system: SK-MEL-2; assay: Growth inhibition of human SK-MEL-2 cells at 10 uM after 48 hrs by coulter counter method; conditions: SK-MEL-2, 48 h, read-out: GI; method in brief: as §1
[8] = system: SR; assay: Growth inhibition of human SR cells at 10 uM after 48 hrs by coulter counter method; conditions: read-out: GI; method in brief: as §1
[9] = system: OVCAR-8; assay: Growth inhibition of human OVCAR8 cells at 10 uM after 48 hrs by coulter counter method; conditions: OVCAR-8, 48 h, read-out: GI; method in brief: as §1
[10] = system: COLO 205; assay: Growth inhibition of human COLO205 cells at 10 uM after 48 hrs by coulter counter method; conditions: COLO 205, 48 h, read-out: GI; method in brief: as §1
[11] = system: CAKI-1; assay: Growth inhibition of human Caki1 cells at 10 uM after 48 hrs by coulter counter method; conditions: CAKI-1, 48 h, read-out: GI; method in brief: as §1
[12] = system: HT-29; assay: Growth inhibition of human HT-29 cells at 10 uM after 48 hrs by coulter counter method; conditions: HT-29, 48 h, read-out: GI; method in brief: as §1
[13] = system: HOP-92; assay: Growth inhibition of human HOP92 cells at 10 uM after 48 hrs by coulter counter method; conditions: HOP-92, 48 h, read-out: GI; method in brief: as §1
[14] = system: U-251; assay: Growth inhibition of human U251 cells at 10 uM after 48 hrs by coulter counter method; conditions: U-251, 48 h, read-out: GI; method in brief: as §1
[15] = system: PC-3; assay: Growth inhibition of human PC3 cells at 10 uM after 48 hrs by coulter counter method; conditions: PC-3, 48 h, read-out: GI; method in brief: as §1
[16] = system: CCRF-CEM; assay: Growth inhibition of human CCRF-CEM cells at 10 uM after 48 hrs by coulter counter method; conditions: read-out: GI; method in brief: as §1
[17] = system: 786-0; assay: Growth inhibition of human 786-0 cells at 10 uM after 48 hrs by coulter counter method; conditions: 786-0, 48 h, read-out: GI; method in brief: as §1
[18] = system: UO-31; assay: Growth inhibition of human UO31 cells at 10 uM after 48 hrs by coulter counter method; conditions: UO-31, 48 h, read-out: GI; method in brief: as §1
[19] = system: SK-OV-3; assay: Growth inhibition of human SKOV3 cells at 10 uM after 48 hrs by coulter counter method; conditions: SK-OV-3, 48 h, read-out: GI; method in brief: as §1
[20] = system: UACC-62; assay: Growth inhibition of human UACC62 cells at 10 uM after 48 hrs by coulter counter method; conditions: UACC-62, 48 h, read-out: GI; method in brief: as §1
[21] = system: SF-268; assay: Growth inhibition of human SF268 cells at 10 uM after 48 hrs by coulter counter method; conditions: SF-268, 48 h, read-out: GI; method in brief: as §1
[22] = system: SNB-75; assay: Growth inhibition of human SNB75 cells at 10 uM after 48 hrs by coulter counter method; conditions: SNB-75, 48 h, read-out: GI; method in brief: as §1
[23] = system: BT-549; assay: Growth inhibition of human BT549 cells at 10 uM after 48 hrs by coulter counter method; conditions: BT-549, 48 h, read-out: GI; method in brief: as §1
[24] = system: M14; assay: Growth inhibition of human M14 cells at 10 uM after 48 hrs by coulter counter method; conditions: M14, 48 h, read-out: GI; method in brief: as §1
[25] = system: K562; assay: Growth inhibition of human K562 cells at 10 uM after 48 hrs by coulter counter method; conditions: K562, 48 h, read-out: GI; method in brief: as §1
[26] = system: IGROV-1; assay: Growth inhibition of human IGROV1 cells at 10 uM after 48 hrs by coulter counter method; conditions: IGROV-1, 48 h, read-out: GI; method in brief: as §1
[27] = system: NCI-H23; assay: Growth inhibition of human NCI-H23 cells at 10 uM after 48 hrs by coulter counter method; conditions: NCI-H23, 48 h, read-out: GI; method in brief: as §1
[28] = system: NCI-H226; assay: Growth inhibition of human NCI-H226 cells at 10 uM after 48 hrs by coulter counter method; conditions: NCI-H226, 48 h, read-out: GI; method in brief: as §1
[29] = system: OVCAR-4; assay: Growth inhibition of human OVCAR4 cells at 10 uM after 48 hrs by coulter counter method; conditions: OVCAR-4, 48 h, read-out: GI; method in brief: as §1
[30] = system: T47D; assay: Growth inhibition of human T47D cells at 10 uM after 48 hrs by coulter counter method; conditions: read-out: GI; method in brief: as §1
[31] = Growth inhibition of human Hs 578T cells at 10 uM after 48 hrs by coulter counter method; conditions: read-out: GI; method in brief: as §1
[32] = system: MOLT-4; assay: Growth inhibition of human MOLT4 cells at 10 uM after 48 hrs by coulter counter method; conditions: MOLT-4, 48 h, read-out: GI; method in brief: as §1
[33] = system: HL-60(TB); assay: Growth inhibition of human HL-60(TB) cells at 10 uM after 48 hrs by coulter counter method; conditions: HL-60, 48 h, read-out: GI
Method in brief: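 Part of the NCI 60-cell-line single-high-dose panel. Cells were seeded at 6 × 10⁴ cells/mL with test solution in duplicate wells, alongside PBS/DMSO controls at identical dilutions. Plates were held 48 h at 37 °C in a humidified 5% CO₂ incubator. Cells were then diluted 10-fold in saline and counted by Coulter counter, with counts corrected for dilution. Results are percent growth of treated cells, reported as GI %.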

[34] = system: SK-MEL-28; assay: Growth inhibition of human SK-MEL-28 cells at 10 uM after 48 hrs by coulter counter method; conditions: SK-MEL-28, 48 h, read-out: GI; method in brief: as §1
[35] = system: A549; assay: Growth inhibition of human A549 cells at 10 uM after 48 hrs by coulter counter method; conditions: A549, 48 h, read-out: GI; method in brief: as §1
[36] = system: NCI-H522; assay: Growth inhibition of human NCI-H522 cells at 10 uM after 48 hrs by coulter counter method; conditions: NCI-H522, 48 h, read-out: GI; method in brief: as §1
[37] = system: KM12; assay: Growth inhibition of human KM12 cells at 10 uM after 48 hrs by coulter counter method; conditions: KM12, 48 h, read-out: GI; method in brief: as §1

Compound | inhibition of growth at 10 µM [1] [%] | inhibition of growth at 10 µM [2] [%] | inhibition of growth at 10 µM [3] [%] | inhibition of growth at 10 µM [4] [%] | inhibition of growth at 10 µM [5] [%] | inhibition of growth at 10 µM [6] [%] | inhibition of growth at 10 µM [7] [%] | inhibition of growth at 10 µM [8] [%] | inhibition of growth at 10 µM [9] [%] | inhibition of growth at 10 µM [10] [%] | inhibition of growth at 10 µM [11] [%] | inhibition of growth at 10 µM [12] [%] | inhibition of growth at 10 µM [13] [%] | inhibition of growth at 10 µM [14] [%] | inhibition of growth at 10 µM [15] [%] | inhibition of growth at 10 µM [16] [%] | inhibition of growth at 10 µM [17] [%] | inhibition of growth at 10 µM [18] [%] | inhibition of growth at 10 µM [19] [%] | inhibition of growth at 10 µM [20] [%] | further results
NS(=O)(=O)c1ccc(Nc2nc3ccccc3c(=O)n2-c2ccc(Cl)cc2)cc1 | 30 | 33.6 | 30 | 30 | 30 | 30 | 30 | 30.2 | 30 | 30 | 30 | 30 | 30 | 30 | 30 | 30 | 30 | 30 | 30 | 30 | inhibition of growth at 10 µM [21]: 30%; inhibition of growth at 10 µM [22]: 30%; inhibition of growth at 10 µM [23]: 30%; inhibition of growth at 10 µM [24]: 30%; inhibition of growth at 10 µM [25]: 34.3%; inhibition of growth at 10 µM [26]: 30%; inhibition of growth at 10 µM [27]: 30%; inhibition of growth at 10 µM [28]: 30%; inhibition of growth at 10 µM [29]: 30%; inhibition of growth at 10 µM [30]: 30%; inhibition of growth at 10 µM [31]: 30%; inhibition of growth at 10 µM [32]: 38.1%; inhibition of growth at 10 µM [33]: 30%; inhibition of growth at 10 µM [34]: 30%; inhibition of growth at 10 µM [35]: 30%; inhibition of growth at 10 µM [36]: 30%; inhibition of growth at 10 µM [37]: 30%
O=c1c2ccccc2nc(Nc2cc(O)nc(S)n2)n1-c1ccc(Cl)cc1 | 30 | 30 | 30 | 30 | 30 | 30 | 30 | 36.4 | 30 | 30 | 30 | 30 | 30 | 30 | 30 | 30 | 30 | 30 | 30 | 30 | inhibition of growth at 10 µM [21]: 30%; inhibition of growth at 10 µM [22]: 30%; inhibition of growth at 10 µM [23]: 30%; inhibition of growth at 10 µM [24]: 30%; inhibition of growth at 10 µM [25]: 36.5%; inhibition of growth at 10 µM [26]: 30%; inhibition of growth at 10 µM [27]: 30%; inhibition of growth at 10 µM [28]: 30%; inhibition of growth at 10 µM [29]: 30%; inhibition of growth at 10 µM [30]: 30%; inhibition of growth at 10 µM [31]: 30%; inhibition of growth at 10 µM [32]: 30.8%; inhibition of growth at 10 µM [33]: 30%; inhibition of growth at 10 µM [34]: 30%; inhibition of growth at 10 µM [35]: 30%; inhibition of growth at 10 µM [36]: 30%; inhibition of growth at 10 µM [37]: 30%
COc1ccc(C2NC(=O)Nc3ccc(CNc4ccccn4)cc32)cc1 (stereo unspecified) | 30 | 36.8 | 30 | 30 | 30.2 | 30 | 30 | 30 | 30 | 30 | 30 | 30 | 30 | 30 | 30 | 30 | 30 | 30 | 30 | 30 | inhibition of growth at 10 µM [21]: 30%; inhibition of growth at 10 µM [22]: 30%; inhibition of growth at 10 µM [23]: 30%; inhibition of growth at 10 µM [24]: 30%; inhibition of growth at 10 µM [25]: 30%; inhibition of growth at 10 µM [26]: 30%; inhibition of growth at 10 µM [27]: 30%; inhibition of growth at 10 µM [28]: 30%; inhibition of growth at 10 µM [29]: 30%; inhibition of growth at 10 µM [30]: 33.1%; inhibition of growth at 10 µM [31]: 30%; inhibition of growth at 10 µM [32]: 30%; inhibition of growth at 10 µM [33]: 30%; inhibition of growth at 10 µM [34]: 30%; inhibition of growth at 10 µM [35]: 30%; inhibition of growth at 10 µM [36]: 30%; inhibition of growth at 10 µM [37]: 30%
